Test results: ChEMBL document CHEMBL1123708, “Resolved cis- and trans-2-amino-5-methoxy-1-methyltetralins: central dopamine receptor agonists and antagonists” (1987)
Calls of active or inactive are those of the source. No cut-off for these calls is given here.

How the values were obtained:
[1] = molecular target: T1, Dopamine receptor (Rattus norvegicus) (UniProt P25115+P19020+P30729+P18901+P61169); assay: In vivo displacement of DiPr-5,6-ADTN from Dopamine receptors in rat striatum; format: organism-based
[2] = molecular target: T1, Dopamine receptor (Rattus norvegicus); assay: Ability to displace the Dopamine receptor agonist DiPr-5,6-ADTN from rat striatal binding sites in vivo at a dose of 52 umol/kg by subcutaneous administration; format: organism-based
[3] = molecular target: T1, Dopamine receptor (Rattus norvegicus); assay: Ability to displace the Dopamine receptor agonist DiPr-5,6-ADTN from rat striatal binding sites in vivo at a dose of 13 umol/kg by subcutaneous administration; format: organism-based
[4] = test system: Rattus norvegicus; assay: Change in rectal temperature induced by DiPr-5,6-ADTN at a dose of 3.2 umol/kg of compound by subcutaneous administration; format: functional
In short: (§1)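 Rats received DiPr-5,6-ADTN (0.25 μmol/kg sc) 100 min and test compound sc 40 min before death. Rectal temperature change (°C) was recorded between 60 and 100 min after DiPr-5,6-ADTN. Values are mean ± SEM, n = 4, with Student's t test vs DiPr-5,6-ADTN alone.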

[5] = test system: Rattus norvegicus; assay: ((+)-UH-232) induced locomotor stimulation was determined in non pretreated rats at a dose of 13 umol/kg by subcutaneous administration; format: functional
[6] = test system: Rattus norvegicus; assay: ((+)-UH-232) induced locomotor stimulation was determined in non pretreated rats at a dose of 52 umol/kg by subcutaneous administration; format: functional
[7] = test system: Rattus norvegicus; assay: In vivo DOPA accumulation in non pre-treated rat limbic system following s.c. administration.; format: functional; conditions: sc
In short: (§2)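 Rats without pretreatment received test drug sc 65 min and NSD 1015 (100 mg/kg ip) 30 min before death, with saline controls. DOPA was measured in limbic or striatal tissue. Dose for half-maximal change was estimated from 4-5-dose curves (n = 3-5), maximal level as % of control.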

[8] = test system: Rattus norvegicus; assay: In vivo DOPA accumulation in non pre-treated rat striatal system following s.c. administration.; format: functional; conditions: sc; in short: as §2
[9] = test system: Rattus norvegicus; assay: Induced locomotor stimulation was determined in non pretreated rats at a dose of 3.2 umol/kg by subcutaneous administration; format: functional
In short: (§3)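 Untreated rats received test drug sc 5 min before a 30-min session in photocell motility meters, with accumulated counts recorded. Activity is expressed as percent of saline controls, mean ± SEM, n = 3-5. Gross behaviour was observed through a semitransparent mirror. Differences from saline controls were assessed by Student's t test.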

[10] = test system: Rattus norvegicus; assay: Locomotory activity was determined in non pretreated rats at a dose of 52 umol/kg by subcutaneous administration; format: functional; in short: as §3
[11] = test system: Rattus norvegicus; assay: Locomotory activity was determined in non pretreated rats at a dose of 3.2 umol/kg by subcutaneous administration; format: functional; in short: as §3
[12] = test system: Rattus norvegicus; assay: Change in rectal temperature induced by DiPr-5,6-ADTN at a dose of 52 umol/kg of compound by subcutaneous administration; format: functional; in short: as §1
[13] = test system: Rattus norvegicus; assay: Change in rectal temperature induced by DiPr-5,6-ADTN at a dose of 13 subcutaneous administration; format: functional; in short: as §1
[14] = molecular target: T1, Dopamine receptor (Rattus norvegicus); assay: Ability to displace the Dopamine receptor agonist DiPr-5,6-ADTN from rat striatal binding sites in vivo at a dose of 52 uM/kg by subcutaneous administration; format: organism-based
[15] = test system: Rattus norvegicus; assay: ((+)-UH-232) induced locomotor stimulation was determined in non pretreated rats at a dose of 3.2 umol/kg by subcutaneous administration; format: functional
[16] = test system: Rattus norvegicus; assay: Change in rectal temperature induced by DiPr-5,6-ADTN at a dose of 204 umol/kg of compound by subcutaneous administration; format: functional; in short: as §1
[17] = test system: Rattus norvegicus; assay: Induced locomotor stimulation in non pre-treated rats by 13 umol/kg s.c. administration.; format: functional
[18] = test system: Rattus norvegicus; assay: Induced locomotor stimulation was determined in non pretreated rats at a dose of 204 umol/kg by subcutaneous administration; format: functional
[19] = test system: Rattus norvegicus; assay: Induced locomotor stimulation was determined in non pretreated rats at a dose of 52 uM/kg by subcutaneous administration; format: functional; in short: as §3
[20] = test system: Rattus norvegicus; assay: In vivo DOPA accumulation in reserpine pretreated rat limbic system by subcutaneous administration; I denotes inactive; format: functional, organism-based
In short: (§4)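 Rats received reserpine (5 mg/kg sc) 18 h, test drug sc 60 min and NSD 1015 (100 mg/kg ip) 30 min before death, with saline controls. Limbic or striatal DOPA was measured. Dose for half-maximal decrease was estimated from 4-7-dose curves (n = 3-5), minimal level as % of control.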

[21] = test system: Rattus norvegicus; assay: In vivo DOPA accumulation in reserpine pretreated rat striatum system by subcutaneous administration; I denotes inactive; format: functional, organism-based; in short: as §4
[22] = test system: Rattus norvegicus; assay: Locomotory activity was determined in reserpine pretreated rats at a dose of 52 umol/kg by subcutaneous administration. Value is the accumulation counts/30 min; format: functional
In short: (§5)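 Rats were given reserpine 5 mg/kg sc 18 h beforehand, then test drug sc immediately before the activity session. Motor activity was recorded by photocells in motility meters as accumulated counts over 30 min, mean ± SEM, n = 3-4. Gross behaviour was watched for signs of stimulation. Reserpine-only controls were included.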

[23] = test system: Rattus norvegicus; assay: Induced locomotor stimulation in non pre-treated rats by 52 umol/kg s.c. administration.; format: functional
[24] = test system: Rattus norvegicus; assay: Change in rectal temperature induced by DiPr-5,6-ADTN at a dose of 13 umol/kg of compound by subcutaneous administration; format: functional; in short: as §1
[25] = molecular target: T1, Dopamine receptor (Rattus norvegicus); conditions: 13 uM
[26] = molecular target: T1, Dopamine receptor (Rattus norvegicus); conditions: 204 uM
[27] = test system: Rattus norvegicus; assay: ((+)-UH-232) induced locomotor stimulation was determined in non pretreated rats at a dose of 204 umol/kg by subcutaneous administration; format: functional
[28] = test system: Rattus norvegicus; assay: Induced locomotor stimulation was determined in non pretreated rats at a dose of 13 umol/kg by subcutaneous administration; format: functional
[29] = test system: Rattus norvegicus; assay: In vivo DOPA accumulation in reserpine pretreated rat limbic system by subcutaneous administration; format: functional; conditions: sc; in short: as §4
[30] = test system: Rattus norvegicus; assay: In vivo DOPA accumulation in reserpine pretreated rat striatum system by subcutaneous administration; format: functional; conditions: sc; in short: as §4
[31] = test system: Rattus norvegicus; assay: Locomotory activity was determined in reserpine pretreated rats at a dose of 125 umol/kg by subcutaneous administration. Value is the accumulation counts/30 min; format: functional; in short: as §5
[32] = test system: Rattus norvegicus; assay: Change in rectal temperature induced by DiPr-5,6-ADTN at a dose of 2.7 umol/kg of compound by subcutaneous administration; format: functional
In short: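 Rats received DiPr-5,6-ADTN at 0.25 μmol/kg sc, then the test compound sc (tested range 2.7–204 μmol/kg) 60 min later. Rectal temperature change was measured between 60 and 100 min after DiPr-5,6-ADTN. Values are mean ± SEM, n = 4, compared with DiPr-5,6-ADTN-only controls by Student's t test.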

[33] = test system: Rattus norvegicus; assay: In vivo DOPA accumulation in reserpine pretreated rat limbic system after 1.4 umol/kg ip; I denotes inactive; format: functional, organism-based
[34] = test system: Rattus norvegicus; assay: In vivo DOPA accumulation in reserpine pretreated rat striatum system after 1.4 umol/kg ip; I denotes inactive; format: functional, organism-based
[35] = test system: Rattus norvegicus; assay: Locomotory activity was determined in non pretreated rats at a dose of 2.7 umol/kg by intraperitoneal administration

| Compound | Binding [1] | Binding [2] | Activity [6] | ED50 [7] | ED50 [8] | Activity [11] | Temperature [12] | Binding [14] | Activity [19] | Activity [23] | Body temp change [12] | also measured |
| --- | --- | --- | --- | --- | --- | --- | --- | --- | --- | --- | --- | --- |
| COc1cccc2c1CC[C@@H](N(C)C)[C@H]2C | 60% | 14% | 8% | 2.2 µmol/kg | 2.9 µmol/kg | 100% | 0.28 °C | – | – | – | – | Binding [3]: 40%; Temperature [4]: -0.15 °C; Activity [5]: 15%; Activity [9]: 62%; Activity [10]: 9%; Temperature [13]: 1.6 °C |
| CCCN(CCC)[C@@H]1CCc2c(OC)cccc2[C@@H]1C | 83% | – | – | 12.8 µmol/kg | 9.6 µmol/kg | 152% | – | 34% | 24% | 70% | 0.45 °C | Body temp change [4]: -0.03 °C; Activity [15]: 105%; Body temp change [16]: 0.45 °C; Activity [17]: 78%; Activity [18]: 22%; ED50 [20]: inactive; ED50 [21]: inactive; Activity [22]: 4 counts/30 min; Body temp change [24]: 1.4 °C; Binding [25]: 61%; Binding [26]: 31% |
| CCCN[C@@H]1CCc2c(OC)cccc2[C@@H]1C | 85% | 41% | 54% | 4.6 µmol/kg | 4.4 µmol/kg | 132% | 1.05 °C | – | – | 159% | – | Activity [27]: 29%; Temperature [16]: 0.47 °C; Activity [28]: 95%; Temperature [24]: 1.3 °C |
| CCCN[C@H]1CCc2c(O)cccc2[C@H]1C | – | – | – | – | – | – | – | 66% | 80% | – | -0.45 °C | ED50 [29]: 4 µmol/kg; ED50 [30]: 5 µmol/kg; Activity [31]: 26% |
| O=C(CCCN1CCC(O)(c2ccc(Cl)cc2)CC1)c1ccc(F)cc1 [HALOPERIDOL] | – | – | – | 0.19 µmol/kg | 0.19 µmol/kg | – | – | – | – | – | – | Body temp change [32]: 1.34 °C; ED50 [33]: inactive; ED50 [34]: inactive; Activity [35]: 3% |
